OX1R antag-1 – blocks the human orexin 1 receptor. O43613. OX1R-expressing cells, FRET antagonist read-out. inhibition, % at 6.6 µM. 1.8% of 330,000 active. AID 485270; in the data active = inhibition mostly above about 38%, no sharp cut-off; inactive = mostly below about 40%;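 also: 0% = agonist challenge alone and 100% = reference antagonist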
OX1R antag-2 – blocks the human orexin 1 receptor. O43613. CHO/OX1R cells, Fluo-8 calcium fluorescence, orexin A. inhibition, % at 5 µM. 0.43% of 330,000 active;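 active = inhibition above its plate's threshold, mean inhibition of all tested compounds on the plate plus 3 SD, cut at about 37% in these data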;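 also: 0% = orexin A challenge wells and 100% = SB-334867-A antagonist wells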
CHO parental Ca – signal in parental CHO cells, OX1R antagonist counter-screen; 0.63% of 330,000 active; inhibition, % at 5.6 µM; parental CHO-K1, ATP-induced calcium, Fluo-8 fluorescence; AID 463079;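 active = inhibition above that plate's mean sample inhibition plus 3 SD, cut at about 26% in these data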;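 also: 0% = ATP-challenged DMSO wells and 100% = DMSO wells without ATP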
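Material: Parental CHO cells | Reagent: ATP | Compound dosing: Single nominal dose of 5.6 µM per compound | Detection: Intracellular calcium via Fluo-8 no-wash fluorescent dye | Read-out: % inhibition of ATP-induced calcium mobilization | Benchmarks: Low control ATP plus DMSO, high control DMSO only | Replicates: Singlicate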
GPR7 antagonist – antagonists of human GPR7 (neuropeptides B/W receptor 1). GPR7-expressing cells, fluorescence antagonist assay. P48145. inhibition, % at 4.4 µM. 1.1% of 290,000 active; in the data active = inhibition above about 16%, passing the limit was not always enough;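 also: cells stimulated with the agonist NPW; 0% = agonist with vehicle and 100% = vehicle without agonist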
Target sequence (P48145 whole entry, looked up): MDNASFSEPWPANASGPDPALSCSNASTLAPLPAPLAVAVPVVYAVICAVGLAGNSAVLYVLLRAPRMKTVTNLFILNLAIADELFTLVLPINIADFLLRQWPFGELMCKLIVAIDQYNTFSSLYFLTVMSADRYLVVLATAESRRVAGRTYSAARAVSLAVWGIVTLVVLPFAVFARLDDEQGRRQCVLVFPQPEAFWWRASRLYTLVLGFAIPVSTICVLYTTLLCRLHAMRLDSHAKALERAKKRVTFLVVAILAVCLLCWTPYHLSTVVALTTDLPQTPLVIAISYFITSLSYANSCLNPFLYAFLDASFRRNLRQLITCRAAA
EP2 antag – blocks the human prostaglandin E2 receptor EP2; 0.52% of 260,000 active; AID 1422; P43116; inhibition, % at 25 µM; C6 glioma cells expressing human EP2, cAMP TR-FRET; cells stimulated with saturating PGE2;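 active = percent inhibition above 40 after rounding to a whole number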;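 also: rat C6 glioma host cells with rolipram phosphodiesterase inhibitor present; the protocol text gives 20 µM as final concentration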
Target sequence (P43116 whole entry, looked up): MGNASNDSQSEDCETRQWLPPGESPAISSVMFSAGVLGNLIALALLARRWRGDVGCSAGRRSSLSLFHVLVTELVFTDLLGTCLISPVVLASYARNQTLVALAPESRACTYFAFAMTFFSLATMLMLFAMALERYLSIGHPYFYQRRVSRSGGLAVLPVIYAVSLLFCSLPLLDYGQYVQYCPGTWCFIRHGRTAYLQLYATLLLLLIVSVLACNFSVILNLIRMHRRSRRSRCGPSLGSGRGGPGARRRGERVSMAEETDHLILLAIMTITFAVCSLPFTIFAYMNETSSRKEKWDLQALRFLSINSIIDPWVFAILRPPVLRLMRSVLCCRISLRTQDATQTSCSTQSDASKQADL
EP2 mod – modulates human prostaglandin E2 receptor EP2 signaling; P43116; EP2-expressing cells, cAMP HTRF FRET, PGE2 co-stimulation; induction, % at 25 µM; 0.83% of 260,000 active; AID 940;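 active = compounds whose cAMP rise, as percent of the full-agonist control response, exceeds 60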;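 also: rat C6 glioma line stably carrying human EP2 under a CMV promoter; the protocol text gives 20 µM as final concentration; 100% = response of wells given 1 µM PGE2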
Starred values were filed as active, the others as inactive; . = no result given; ! = not confirmed by another sample. Hits are enriched below; roughly 3.7% of the tested compounds scored in any of these assays.

SMILES	OX1R antag-1	OX1R antag-2	CHO parental Ca	GPR7 antagonist	EP2 antag	EP2 mod
O=Cc1cn[nH]c1-c1ccccc1	24.1	-8.3	22.8	-12.8	5.3	8.2
O=C(O)c1cccc2c1C(=O)c1ccc(Cl)cc1S2(=O)=O	39.2*	-0.4	-5.8	.	.	.
CCOc1c(C#N)c(C#N)c2nc(C)cc(C)n12	19.9	-22.8	3.9	7.0	13.4	0.4
Cc1cc(C)c2c(N)c(C(=O)N/N=C/c3ccccc3)sc2n1	42.9*	-23.9	-18.3	-3.2	14.4	-13.6
Cc1cc(C)c2c(N)c(C(=O)NNC(=O)c3ccccc3)sc2n1	54.0	-21.9	-19.6	14.0	6.4	1.1
CC(=O)N1CCCc2cc(S(=O)(=O)N3CCCC(C(=O)N4CCN(c5cc(C)ccc5C)CC4)C3)ccc21 (stereo unspecified)	39.9*	50.5*	44.3*	6.1	.	.
CCNc1ccc(C(=O)Nc2ccc3nc(C)sc3c2)cc1[N+](=O)[O-]	60.5*	-25.1	-28.8	-4.4	3.3	-5.5
O=C1OCC(Cn2c3ccccc3c3ccccc32)O1 (stereo unspecified)	14.1	-5.2	-2.3	-2.1	10.3	-38.5
CC(C)(C)c1ccc(C(=O)NC(=S)Nc2nc3c(s2)CCCC3)cc1	24.3	-8.3	-4.7	-6.8	4.4	-92.5
Cn1cc(CN2CCCC(CO)(Cc3ccccc3)C2)cn1 (stereo unspecified)	7.7	-3.4	-7.6	-3.8	7.5	4.8
O=C(Nc1ccccc1)c1ccc(Nc2c([N+](=O)[O-])cc([N+](=O)[O-])c3ccccc23)cc1	9.7	9.8	6.7	-13.8	14.8	-42.4
NNC(=O)CNC(c1ccccc1)c1cc(Br)ccc1NC(=O)c1cccc(Cl)c1 (stereo unspecified)	7.3	-43.4	-45.3	-15.6	3.8	27.6
COc1cc(C(=O)NCCNc2nc3c(C)c(C)ccc3cc2C#N)cc(OC)c1OC	0.5	-23.6	-19.7	-19.5	.	.
N/C(=N\OC(=O)c1cccc(Cn2cc(C(F)(F)F)ccc2=O)c1)c1ccccc1	3.9	48.0*	46.1*	-17.3	6.3	-30.4
O=Cc1ccccc1-n1cccn1	0.2	-10.7	-6.9	1.4	1.6	-9.1
Cn1c(O)c(N=NC(=O)CNC(=O)c2ccccc2)c2ccccc21	48.5*	-16.2	-12.7	-10.8	.	.
C=C(C)C(=O)OCCCCCCOc1ccc(C(=O)O)cc1	6.7	-10.9	-12.5	-10.8	10.0	30.0
COCCN1C(=O)c2ccc(C(=O)Nc3nccs3)cc2C1=O	45.9*	-5.4	4.6	-8.4	4.0	-9.3
O=C(/C=C/c1cccc([N+](=O)[O-])c1)NCc1cccnc1	72.2*	-13.7	5.2	6.9	10.2	28.6
Cc1ccccc1OCC(=O)N1N=C(C(F)(F)F)CC1(O)C(C)(C)C (stereo unspecified)	23.2	17.3	33.0*	-12.1	8.3	32.6
COc1ccc(/C=C(/NC(=O)c2ccc(OC)c(OC)c2)C(=O)N2CCOCC2)cc1	.	.	.	.	4.9	-32.4
CSc1nc(SCC(=O)O)c2sc3nc(-c4ccccc4)c4c(c3c2n1)CCC4	.	.	.	8.8	9.9	61.2*
COc1ccc(OC)c(NC(=O)COC(=O)CCNc2ccccc2OC)c1	54.7*	-4.2	-14.1	.	.	.
O=C(Nc1ccc(C(=O)O)cc1)Nc1ccc([N+](=O)[O-])cc1	9.1	-10.4	-8.7	-13.4	.	.
COc1ccc(OC)c(NC(=O)c2cnc3n(c2=O)CCS3)c1	8.0	-22.8	-10.6	2.5	6.9	-1.8
SMILES	OX1R antag-1	OX1R antag-2	CHO parental Ca	GPR7 antagonist	EP2 antag	EP2 mod
C=CCNC(=S)NCc1ccccc1OC	33.3	-16.1	-5.2	-11.9	4.3	18.1
CC1CCN(c2ccccc2NC(=O)c2cc([N+](=O)[O-])ccc2N2CCOCC2)CC1	13.9	-27.2	-25.4	-14.2	.	.
COc1ccc(N(CC(=O)NCc2cccnc2)S(=O)(=O)c2ccccc2[N+](=O)[O-])c(OC)c1	10.0	-28.4	-7.8	1.4	2.9	10.4
CCOC(=O)c1cccc(NC(=O)CCNS(=O)(=O)c2cc(Br)cnc2N)c1	62.7*	22.3	-7.8	0.5	.	.
CC1(C)CC(Nc2ccc(Nc3ccccc3)cc2)CC(C)(C)N1	.	.	.	-1.1	59.6*!	-56.7
O=C(OCC(=O)N1CCN(S(=O)(=O)c2ccc(Cl)cc2)CC1)C1CC1	4.2	-0.5	-3.8	.	.	.
CN(C)c1ccc(NC(=O)/C=C/c2ccccc2Cl)cc1	64.0*	-7.8	-15.9	-6.1	8.8	-37.1
CCOC(=O)CSc1nc(N2CCOCC2)c2c(c1C#N)CC(C)(C)N(C)C2	46.3*	-31.3	-26.9	-15.4	4.0	1.5
CCCC1=NN2C(=N)/C(=C\c3cc(C)n(Cc4ccccc4)c3C)C(=O)N=C2S1	10.6	104.3*	86.5*	-7.5	16.7	-36.9
CC1CCN(C(=O)CSc2nc(COc3ccccc3)nc3ccccc23)CC1	.	.	.	.	8.9	80.5*
CC(C)Oc1ccc(/C=N/NC(=O)c2nnn(-c3nonc3N)c2CN(C)c2ccccc2)cc1	56.3*	21.6	-6.4	-16.4	.	.
O=C(Nc1ccc(-c2noc(-c3cccs3)n2)cc1)c1cccnc1	61.1	3.7	-0.4	-0.8	69.1*	-7.2
NS(=O)(=O)c1ccc(CNC(=O)c2cc(-c3cccnc3)nc3ccc(Cl)cc23)cc1	18.5	-7.4	-14.0	7.0	.	.
CCN(CC)CCNc1ccc(CO)c2sc3ccccc3c(=O)c12	27.9	-3.6	2.2	-4.5	16.9	-50.9
Cc1ccsc1/C=N/NC(=O)c1nnn(-c2nonc2N)c1CN(C)c1ccccc1	49.9*	19.8	-4.4	-13.0	.	.
CCc1c2c(nc3ccc(OC(=O)N4CCC(N5CCCCC5)CC4)cc13)-c1cc3c(c(=O)n1C2)COC(=O)[C@]3(O)CC	53.3*	-24.6	-4.9	.	14.6	8.0
O=C(C1CCCCC1)N1CCN(S(=O)(=O)c2cccc([N+](=O)[O-])c2)CC1	13.5	-2.8	-6.9	5.1	.	.
O=C(O)c1cc2cccc(S(=O)(=O)N3CCCCC3)c2cc1O	22.4	2.3	-3.2	-8.7	.	.
O=C(CNC(=O)c1ccccc1)N/N=C/c1ccc([N+](=O)[O-])s1	47.3*	-10.8	-10.1	-16.2	6.7	-2.8
O=[N+]([O-])c1cc(Br)c2nsnc2c1N1CCOCC1	28.8*	-14.6	-9.1	20.2	.	.
CC1=CC(=O)C(C(C)C)=C/C1=N/OC(=O)c1cccc([N+](=O)[O-])c1	16.2	-2.8	2.0	-2.2	11.7	25.8

From PubChem BioAssay
